Data reported in ChEMBL document CHEMBL1154400, “Pharmacokinetics of single- and multiple-dose oral clarithromycin in soft tissues determined by microdialysis” (Antimicrob Agents Chemother, 2007).

Key:
[1] = Cmax in fasting human interstitial-space fluid of subcutaneous adipose tissue at 250 mg, po; assay type: ADME, organism-based
In short: (§1)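 Healthy male volunteers aged 25-37 y, fasting; single oral 250 mg tablet after 60-min probe equilibration. Microdialysis probes in skeletal muscle and subcutaneous adipose tissue, perfused with Ringer's at 1.5 µl/min; dialysate and antecubital venous blood sampled every 20 min to 4 h, then every 30 min to 8 h. HPLC assay. Interstitial concentration = 100 x Cdialysate/recovery.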

[2] = Cmax in fasting human interstitial-space fluid of skeletal muscle at 250 mg, po; assay type: ADME, organism-based, Muscle tissue; set-up: dose 250 mg, route oral; in short: as §1
[3] = Tmax in fasting human plasma at 250 mg, po; assay type: ADME, organism-based; in short: as §1
[4] = Tmax in fasting human plasma unbound fraction at 250 mg, po; assay type: ADME, organism-based
In short: (§2)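 Free plasma concentrations obtained by applying each volunteer's measured protein binding to total plasma concentrations, measured by HPLC after the 250 mg single dose or the 500 mg b.i.d. steady-state dose, with sampling over 8 h.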

[5] = Tmax in fasting human interstitial-space fluid of subcutaneous adipose tissue at 250 mg, po; assay type: ADME, organism-based; in short: as §1
[6] = Tmax in fasting human interstitial-space fluid of skeletal muscle at 250 mg, po; assay type: ADME, organism-based, Muscle tissue; in short: as §1
[7] = Terminal half life in fasting human plasma at 250 mg, po; assay type: ADME, organism-based; conditions: read-out: beta t1/2 (converted); in short: as §1
[8] = Terminal half life in fasting human plasma unbound fraction at 250 mg, po; assay type: ADME, organism-based; conditions: read-out: beta t1/2 (converted); in short: as §2
[9] = Terminal half life in fasting human interstitial-space fluid of subcutaneous adipose tissue at 250 mg, po; assay type: ADME, organism-based; conditions: read-out: beta t1/2 (converted); in short: as §1
[10] = Terminal half life in fasting human interstitial-space fluid of skeletal muscle at 250 mg, po; assay type: ADME, organism-based, Muscle tissue; conditions: read-out: beta t1/2 (converted); in short: as §1
[11] = test system: Homo sapiens; experiment: Volume of distribution at terminal phase in fasting human plasma at 250 mg, po; assay type: ADME, organism-based; conditions: in vivo
In short: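 Single oral 250 mg tablet given to fasting healthy male volunteers (n=7, 25–37 y). Venous plasma (lithium heparin) was sampled every 20 min over 0–4 h and every 30 min over 4–8 h, then analysed by reverse-phase HPLC. Vz = dose × F/(AUC0-∞ × kel), with bioavailability F set at 55%. AUC was calculated by the linear trapezoidal rule.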

[12] = Total clearance in fasting human plasma at 250 mg, po; assay type: ADME, organism-based
[13] = AUC (0 to 8 hrs) in human plasma at 500 mg, po, bid for 3 to 5 days; assay type: ADME, organism-based; set-up: dose 500 mg, time < 8 hr, route oral
In short: (§3)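 Oral clarithromycin 500 mg b.i.d. for 3-5 days, starting 12 h after a single 250 mg dose; last dose given supervised on the morning of day 2 after a baseline blood draw and a 2-h trough dialysate. Sampling as on day 1: microdialysis of muscle and adipose tissue plus venous plasma over 8 h, HPLC. Dialysate concentrations corrected for individual recovery.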

[14] = test system: Homo sapiens; experiment: Free AUC (0 to 8 hrs) in human plasma at 500 mg, po, bid for 3 to 5 days; assay type: ADME, organism-based; conditions: in vivo; in short: as §2
[15] = AUC (0 to 8 hrs) in human interstitial-space fluid of subcutaneous adipose tissue at 500 mg, po, bid for 3 to 5 days; assay type: ADME, organism-based; in short: as §3
[16] = AUC (0 to 8 hrs) in human interstitial-space fluid of skeletal muscle at 500 mg, po, bid for 3 to 5 days; assay type: ADME, organism-based, Muscle tissue; set-up: dose 500 mg, time < 8 hr, route oral; in short: as §3
[17] = AUC (0 to 24 hrs) in human plasma at 500 mg, po, bid for 3 to 5 days; assay type: ADME, organism-based; set-up: time < 24 hr, dose 500 mg, route oral; in short: as §3
[18] = test system: Homo sapiens; experiment: Free AUC (0 to 24 hrs) in human plasma at 500 mg, po, bid for 3 to 5 days; assay type: ADME, organism-based; conditions: in vivo; in short: as §2
[19] = AUC (0 to 24 hrs) in human interstitial-space fluid of subcutaneous adipose tissue at 500 mg, po, bid for 3 to 5 days; assay type: ADME, organism-based; in short: as §3
[20] = AUC (0 to 24 hrs) in human interstitial-space fluid of skeletal muscle at 500 mg, po, bid for 3 to 5 days; assay type: ADME, organism-based, Muscle tissue; set-up: dose 500 mg, time < 24 hr, route oral; in short: as §3
[21] = Cmax in human plasma at 500 mg, po, bid for 3 to 5 days; assay type: ADME, organism-based; set-up: dose 500 mg, route oral; in short: as §3
[22] = test system: Homo sapiens; experiment: Free Cmax in human plasma at 500 mg, po, bid for 3 to 5 days; assay type: ADME, organism-based; conditions: in vivo; in short: as §2
[23] = Cmax in human interstitial-space fluid of subcutaneous adipose tissue at 500 mg, po, bid for 3 to 5 days; assay type: ADME, organism-based; in short: as §3
[24] = Cmax in human interstitial-space fluid of skeletal muscle at 500 mg, po, bid for 3 to 5 days; assay type: ADME, organism-based, Muscle tissue; set-up: dose 500 mg, route oral; in short: as §3
[25] = Ratio of AUC (0 to 24 hrs) in human interstitial-space fluid of skeletal muscle to free AUC (0 to 24 hrs) in human plasma at 500 mg, po bid
[26] = Ratio of AUC (0 to 24 hrs) in human interstitial-space fluid of subcutaneous adipose tissue to free AUC (0 to 24 hrs) in human plasma at 500 mg, po bid

- Cmax [1]: 70 ng/mL
- Cmax [2]: 80 ng/mL
- Tmax [3]: 2.6 h
- Tmax [4]: 2.6 h
- Tmax [5]: 3 h
- Tmax [6]: 3 h
- half-life [7]: 1.9 h
- half-life [8]: 1.9 h
- half-life [9]: 2.4 h
- half-life [10]: 3.1 h
- Vbeta [11]: 94 L
- CL/F [12]: 620 mL/min
- AUC at 8 h [13]: 10600 ng·h/mL
- fAUC [14]: 2260 ng·h/mL
- AUC [15]: 840 ng·h/mL
- AUC at 8 h [16]: 920 ng·h/mL
- AUC at 24 h [17]: 26800 ng·h/mL
- fAUC [18]: 5850 ng·h/mL
- AUC [19]: 2220 ng·h/mL
- AUC at 24 h [20]: 2420 ng·h/mL
- Cmax [21]: 2210 ng/mL
- fCmax [22]: 0.58 mg/L
- Cmax [23]: 230 ng/mL
- Cmax [24]: 230 ng/mL
- Kp uu [25]: 0.41
- Kp uu [26]: 0.39
Compound: CC[C@H]1OC(=O)[C@H](C)[C@@H](O[C@H]2C[C@@](C)(OC)[C@@H](O)[C@H](C)O2)[C@H](C)[C@@H](O[C@@H]2O[C@H](C)C[C@H](N(C)C)[C@H]2O)[C@](C)(OC)C[C@@H](C)C(=O)[C@H](C)[C@@H](O)[C@]1(C)O [CLARITHROMYCIN]
